Measured values published in ChEMBL document CHEMBL2157962, “A fluorous and click approach for screening potential PET probes: Evaluation of potential hypoxia biomarkers” (Bioorg Med Chem, 2012).

Key:
[1] = tested on: MCF7; assay: Drug uptake in human MCF7 cells at 30 GBq/umol after 1 hr in hypoxic condition by gamma counting; assay type: ADME, cell-based; settings: mcf7, 1 h
Outline: (§1)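 MCF-7 cells were grown in RPMI 1640 with 10% FBS and 1% P/S, seeded at 100,000 cells/well, and cultured 24 h at 37 °C in 5% CO2. They were then kept 4 h in a sealed chamber flushed with 5% CO2/95% N2 (10 L/min, 15 min). ¹⁸F-tracer (0.5–1.0 MBq/mL in PBS) was added for 1 h at 37 °C under hypoxia. Cells were PBS-washed twice, lysed in 1 M NaOH, and gamma-counted; uptake is % of added activity, n=6.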

[2] = tested on: MCF7; assay: Drug uptake in human MCF7 cells at 0.3 MBq/umol after 1 hr in hypoxic condition by gamma counting; assay type: ADME, cell-based; settings: mcf7, 1 h; outline: as §1
[3] = tested on: MCF7; assay: Drug uptake in human MCF7 cells at 30 MBq/umol after 1 hr in hypoxic condition by gamma counting; assay type: ADME, cell-based; settings: mcf7, 1 h; outline: as §1
[4] = tested on: MCF7; assay: Drug uptake in human MCF7 cells at 0.5 to 1.0 MBq/mL after 1 hr in hypoxic condition by gamma counting; assay type: ADME, cell-based; settings: mcf7, 1 h
Outline: (§2)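 MCF-7 cells in RPMI 1640 with 10% FBS were seeded at 100,000 cells/well and grown 24 h, then held 4 h normoxic (5% CO2) or hypoxic (5% CO2/95% N2 chamber, 37 °C). ¹⁸F-labeled tracer (0.5–1.0 MBq/mL in PBS) was added for 1 h at 37 °C. Cells were washed twice with PBS, lysed in 1 M NaOH, and gamma counted. Uptake is expressed as % of added activity; 6 replicates.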

[5] = tested on: MCF7; assay: Drug uptake in human MCF7 cells at 0.5 to 1.0 MBq/mL after 1 hr in normoxic condition by gamma counting; assay type: ADME, cell-based; settings: mcf7, 1 h; outline: as §2
[6] = Drug metabolism of the compound assessed as reduction rate assessed per unit of enzyme in anoxic conditions in presence of bovine milk xanthine oxidase; assay type: physicochemical; settings: cattle
Outline: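 Xanthine oxidase in PBS (0.118 unit) added to 0.29 mM xanthine (reducing substrate) plus 0.12 mM nitroaromatic (oxidizing substrate) in 50 mM PBS pH 7.5 at 37 °C. Solutions argon-degassed 20 min; sealed cuvette. Rate taken from initial absorbance loss at λmax (>325 nm) or at the 249 nm isosbestic point, converted to nmol/min via extinction coefficients. Triplicate, mean ± SD.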

[7] = 1-Octanol-phosphate buffer partition coefficient, log P of the compound at pH 7.4 after 30 mins by shake-flask method; assay type: physicochemical
Outline: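 Shake-flask: about 0.01–0.1 mg/mL compound shaken in 1-octanol and 50 mM phosphate buffer (pH 7.4) for 30 min at room temperature. Equal amounts of each phase quantified by HPLC UV absorbance (C18, isocratic ethanol:water). Triplicate, mean ± SD.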

[8] = tested on: MCF7; assay: Drug uptake in human MCF7 cells at 0.5 to 1.0 MBq/mL after 1 hr measured 60 mins post wash out in normoxic condition by gamma counting; assay type: ADME, cell-based; settings: mcf7, 1 h
Outline: (§3)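 MCF-7 cells were preconditioned 4 h normoxic or hypoxic (5% CO2/95% N2), then given ¹⁸F tracer (0.5–1.0 MBq/mL) for 1 h at 37 °C. Radioactive medium was replaced with fresh RPMI 1640 (10% FBS) for a further 1 h under the same oxygen condition. Cells were then PBS-washed, lysed in 1 M NaOH and gamma counted. Retained activity is given as % of added.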

[9] = tested on: MCF7; assay: Drug uptake in human MCF7 cells at 0.5 to 1.0 MBq/mL after 1 hr measured 60 mins post wash out in hypoxic condition by gamma counting; assay type: ADME, cell-based; settings: mcf7, 1 h; outline: as §3

Row | SMILES | Drug uptake [4] | Drug uptake [5] | Drug metabolism [6] [nmol/min/U] | logD at 0.5 h [7] | further results
1 | O=[N+]([O-])c1nccn1CC(O)C[18F] (stereo unspecified) [[18F]FLUOROMISONIDAZOLE] | – | – | – | – | Drug uptake [1]: 3.9%; Drug uptake [2]: 1.1%; Drug uptake [3]: 3.2%
2 | O=[N+]([O-])c1ncccc1NCc1cn(CC[18F])nn1 | Active | Active | – | – | –
3 | O=[N+]([O-])c1nccn1CC(O)CF (stereo unspecified) [FLUOROMISONIDAZOLE] | – | – | 37 | – | –
4 | O=[N+]([O-])c1ccnn1Cc1cn(CCF)nn1 | – | – | 20 | 0.03 | –
5 | O=[N+]([O-])c1ccnn1Cc1cn(CC[18F])nn1 | Not Active | – | – | – | –
6 | O=[N+]([O-])c1nccn1Cc1cn(CC[18F])nn1 | Active | Active | – | – | –
7 | O=[N+]([O-])c1ncccc1NCc1cn(CCF)nn1 | – | – | 58 | 0.04 | –
8 | O=[N+]([O-])c1cnc(NCc2cn(CCF)nn2)s1 | – | – | 277 | 0.79 | –
9 | O=[N+]([O-])c1nccn1Cc1cn(CCF)nn1 | – | – | 36 | -0.41 | –
10 | O=[N+]([O-])c1cnc(NCc2cn(CC[18F])nn2)s1 | Active | Active | – | – | Drug uptake [8]: Active; Drug uptake [9]: Active
